Laboratory results taken from article PMC9165588 (European journal of medicinal chemistry, 2022).
Entries after “also recorded” stand apart in the source; their conditions may differ. Structures can show the parent of a compound that is named as a salt.

Legend:
LSD1 [1] = molecular target: T1, LSD1 (Homo sapiens, UniProt O60341); conditions: read-out: IC50 against LSD1; cited from earlier work
[2] = molecular target: T2, binding between p300 HAT and histone H4 (Homo sapiens, UniProt Q09472); test: ALPHA assay of p300 HAT-histone H4 peptide binding
T2 sequence (Q09472 1195-1673): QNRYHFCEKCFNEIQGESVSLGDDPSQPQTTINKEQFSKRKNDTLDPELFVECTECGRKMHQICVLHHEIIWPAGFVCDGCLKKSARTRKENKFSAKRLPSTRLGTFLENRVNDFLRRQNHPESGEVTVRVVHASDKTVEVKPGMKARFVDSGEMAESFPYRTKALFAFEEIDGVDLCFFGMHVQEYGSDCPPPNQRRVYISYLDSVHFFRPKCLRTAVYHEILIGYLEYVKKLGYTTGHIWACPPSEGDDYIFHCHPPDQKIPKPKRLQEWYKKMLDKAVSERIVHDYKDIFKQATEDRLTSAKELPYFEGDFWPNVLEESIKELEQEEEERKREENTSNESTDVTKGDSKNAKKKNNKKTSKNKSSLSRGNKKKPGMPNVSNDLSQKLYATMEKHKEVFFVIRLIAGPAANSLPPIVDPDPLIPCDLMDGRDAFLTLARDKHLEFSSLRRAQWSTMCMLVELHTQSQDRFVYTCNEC

Kasumi-1 leukemia cells = test: Western blot of cellular histone H3 lysine acetylation; format: cell-based, human; conditions: Kasumi-1 cells, 12h, 5 and 10 μM
Method in brief: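 Kasumi-1 cells (10⁶ per well) were exposed to test compound at various concentrations for 12 h. Total histones were extracted with a kit, and 2 μg protein was resolved by SDS-PAGE and transferred to PVDF. Blots were probed with antibodies to H3K9Ac, H3K18Ac, H3K27Ac and total H3, then an anti-rabbit IgG secondary.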

[3] = molecular target: T3, HAT domain (1195-1673) of human p300 (Homo sapiens, UniProt Q09472); test: p300 HAT inhibition assay; format: biochemical; conditions: for inhibitory activity against p300 HAT (in words): initial screen at 10 μM; for inhibition at 10 µM: read-out: inhibition of p300 HAT at 10 μM
T3 sequence (Q09472 1195-1673): T2 sequence (Q09472 1195-1673)

PCAF = PCAF (Homo sapiens, UniProt Q92831); test: PCAF HAT inhibition assay; format: biochemical
PCAF, sequence (Q92831 whole entry): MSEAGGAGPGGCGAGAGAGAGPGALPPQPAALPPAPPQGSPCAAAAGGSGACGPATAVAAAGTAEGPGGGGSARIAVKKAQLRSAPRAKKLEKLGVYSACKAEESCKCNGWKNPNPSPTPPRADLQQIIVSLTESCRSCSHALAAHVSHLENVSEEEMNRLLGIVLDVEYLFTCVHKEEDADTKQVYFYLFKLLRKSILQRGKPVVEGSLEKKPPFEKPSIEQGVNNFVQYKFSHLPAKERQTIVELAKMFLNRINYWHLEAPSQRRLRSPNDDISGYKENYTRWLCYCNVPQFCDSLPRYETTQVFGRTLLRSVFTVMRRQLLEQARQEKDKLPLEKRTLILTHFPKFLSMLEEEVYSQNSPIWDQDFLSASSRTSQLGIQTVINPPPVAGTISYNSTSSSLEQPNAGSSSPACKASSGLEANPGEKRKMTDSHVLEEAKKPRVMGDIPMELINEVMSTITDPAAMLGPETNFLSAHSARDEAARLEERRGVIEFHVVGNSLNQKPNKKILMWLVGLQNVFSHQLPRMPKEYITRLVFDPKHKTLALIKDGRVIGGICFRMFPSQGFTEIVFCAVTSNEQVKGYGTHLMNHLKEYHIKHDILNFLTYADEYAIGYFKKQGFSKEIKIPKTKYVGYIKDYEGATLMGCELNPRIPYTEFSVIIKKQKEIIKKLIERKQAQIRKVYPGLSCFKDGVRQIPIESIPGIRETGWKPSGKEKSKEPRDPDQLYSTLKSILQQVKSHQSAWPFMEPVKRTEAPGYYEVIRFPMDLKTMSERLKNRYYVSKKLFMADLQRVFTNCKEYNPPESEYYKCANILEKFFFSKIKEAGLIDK
Method in brief: (§1)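 Radiometric acetyltransfer assay. HAT enzyme (10 nM) was preincubated with test compound for 10 min at 25 °C in 50 mM phosphate buffer, pH 7.0, with 0.01% Brij-35. After 30 min at 25 °C, stopped with 6 N formic acid. Spotted on P81 paper, washed 3× in 50 mM NaHCO₃, scintillation counted.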

Myst3 = Myst3 (Homo sapiens, UniProt Q92794); test: Myst3 HAT inhibition assay; format: biochemical
Myst3, sequence (Q92794 whole entry): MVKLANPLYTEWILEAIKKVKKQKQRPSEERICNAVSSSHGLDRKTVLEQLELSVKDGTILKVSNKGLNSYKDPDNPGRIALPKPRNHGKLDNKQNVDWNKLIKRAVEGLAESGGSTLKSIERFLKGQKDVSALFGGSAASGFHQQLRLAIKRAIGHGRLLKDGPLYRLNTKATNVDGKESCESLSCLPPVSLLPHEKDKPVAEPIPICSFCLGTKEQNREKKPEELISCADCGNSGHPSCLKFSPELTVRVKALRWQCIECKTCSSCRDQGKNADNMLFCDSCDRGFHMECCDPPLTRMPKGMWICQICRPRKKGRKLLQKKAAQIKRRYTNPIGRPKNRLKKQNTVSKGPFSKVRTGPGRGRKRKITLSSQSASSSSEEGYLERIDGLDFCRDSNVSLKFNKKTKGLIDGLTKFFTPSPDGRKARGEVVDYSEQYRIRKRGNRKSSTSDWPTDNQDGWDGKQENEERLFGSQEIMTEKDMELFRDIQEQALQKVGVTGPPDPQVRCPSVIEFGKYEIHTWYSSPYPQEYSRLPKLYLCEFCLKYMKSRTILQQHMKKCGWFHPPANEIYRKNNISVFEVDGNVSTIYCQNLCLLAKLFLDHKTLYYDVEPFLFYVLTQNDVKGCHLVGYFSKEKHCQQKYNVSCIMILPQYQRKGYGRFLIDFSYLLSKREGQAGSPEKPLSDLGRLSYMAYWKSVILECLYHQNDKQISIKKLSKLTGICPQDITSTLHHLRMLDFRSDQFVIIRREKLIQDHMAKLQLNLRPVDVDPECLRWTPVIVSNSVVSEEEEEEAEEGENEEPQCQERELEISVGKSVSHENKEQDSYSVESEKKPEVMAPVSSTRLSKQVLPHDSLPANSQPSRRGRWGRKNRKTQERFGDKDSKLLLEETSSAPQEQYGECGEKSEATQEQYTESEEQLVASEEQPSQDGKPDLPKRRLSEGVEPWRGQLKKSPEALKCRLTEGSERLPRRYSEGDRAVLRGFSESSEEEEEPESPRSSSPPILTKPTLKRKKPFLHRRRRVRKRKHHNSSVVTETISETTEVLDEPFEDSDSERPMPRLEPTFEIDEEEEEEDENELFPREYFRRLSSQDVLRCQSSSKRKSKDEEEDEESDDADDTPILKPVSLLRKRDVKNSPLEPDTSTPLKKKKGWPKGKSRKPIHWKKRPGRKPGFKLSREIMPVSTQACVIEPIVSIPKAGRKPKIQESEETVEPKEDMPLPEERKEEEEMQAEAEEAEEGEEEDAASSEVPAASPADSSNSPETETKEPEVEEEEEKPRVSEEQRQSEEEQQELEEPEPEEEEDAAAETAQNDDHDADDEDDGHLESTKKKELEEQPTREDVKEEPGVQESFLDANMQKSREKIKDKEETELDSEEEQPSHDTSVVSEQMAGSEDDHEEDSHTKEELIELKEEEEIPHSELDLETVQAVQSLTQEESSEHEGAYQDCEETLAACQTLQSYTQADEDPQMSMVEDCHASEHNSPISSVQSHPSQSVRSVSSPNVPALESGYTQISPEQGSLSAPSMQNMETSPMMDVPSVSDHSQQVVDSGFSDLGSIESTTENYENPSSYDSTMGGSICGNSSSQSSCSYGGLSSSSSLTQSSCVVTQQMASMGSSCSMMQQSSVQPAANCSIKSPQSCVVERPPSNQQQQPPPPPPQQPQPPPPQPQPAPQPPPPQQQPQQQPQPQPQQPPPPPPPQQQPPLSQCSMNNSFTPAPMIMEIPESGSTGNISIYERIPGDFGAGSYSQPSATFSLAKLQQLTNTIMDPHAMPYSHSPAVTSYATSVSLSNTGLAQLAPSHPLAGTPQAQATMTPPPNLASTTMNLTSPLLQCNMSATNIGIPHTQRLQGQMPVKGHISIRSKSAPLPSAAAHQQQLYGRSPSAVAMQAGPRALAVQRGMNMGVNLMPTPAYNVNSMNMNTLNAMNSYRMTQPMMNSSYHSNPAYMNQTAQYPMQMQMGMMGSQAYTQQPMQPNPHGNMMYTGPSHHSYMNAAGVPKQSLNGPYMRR
Method in brief: as §1

LSD1 [4] = molecular target: T1, LSD1; test: LSD1 inhibition; format: biochemical
MCF-7 = conditions: read-out: Antiproliferative activity EC50; cited from earlier work
PANC-1 = conditions: read-out: Antiproliferative activity EC50; cited from earlier work
MDA-PANC-28 = conditions: read-out: Antiproliferative activity EC50; cited from earlier work

c1ccc(-c2cc(OCC3CCNCC3)cnc2-c2ccccc2)cc1 [Compound 1, 5,6-diphenyl-3-(piperidin-4-ylmethoxy)pyridine]
IC50 (LSD1 [1]): > 100 µM

Cc1ccc(-c2ncc(OCC3CCNCC3)cc2-c2ccc(CO)cc2)cc1 [Compound 2]
IC50 (LSD1 [1]): > 100 µM

Brc1ccc(-c2ncc(OCC3CCNCC3)nc2-c2ccc(Br)cc2)cc1 [Compound 3]
effect on p300 HAT-histone H4 binding (in words) [2]: can dose-dependently disrupt the binding
IC50 (LSD1 [1]): 52.4 µM

NCCCOc1cnc(-c2ccc(Br)cc2)c(-c2ccc(Br)cc2)n1 [Compound 6, 3-((5,6-bis(4-bromophenyl)pyrazin-2-yl)oxy)propan-1-amine hydrochloride]
effect on p300 HAT-histone H4 binding (in words) [2]: not significantly inhibited
disruption of p300 HAT-histone H4 binding at 100 μM (in words) ([2]; 100 μM): did not significantly disrupt the binding
acetylation of H3K9 in cells (Kasumi-1 leukemia cells): did not significantly reduce
acetylation of H3K18 in cells (Kasumi-1 leukemia cells): did not significantly reduce
acetylation of H3K27 in cells (Kasumi-1 leukemia cells): did not significantly reduce

NCCOc1cnc(-c2ccc(Br)cc2)c(-c2ccc(Br)cc2)n1 [Compound 8, 2-((5,6-bis(4-bromophenyl)pyrazin-2-yl)oxy)ethan-1-amine hydrochloride]
inhibitory activity against p300 HAT (in words) [3]: weak inhibitors

CNCCOc1cnc(-c2ccc(Br)cc2)c(-c2ccc(Br)cc2)n1 [Compound 9, 2-((5,6-bis(4-bromophenyl)pyrazin-2-yl)oxy)-N-methylethan-1-amine hydrochloride]
inhibitory activity against p300 HAT (in words) [3]: weak inhibitors

CC(=O)NCCOc1cnc(-c2ccc(Br)cc2)c(-c2ccc(Br)cc2)n1 [Compound 10, N-(2-((5,6-bis(4-bromophenyl)pyrazin-2-yl)oxy)ethyl)acetamide hydrochloride]
inhibitory activity against p300 HAT (in words) [3]: inactive

N#Cc1ccc(-c2nc(OCC3CCNCC3)cnc2-c2ccc(Br)cc2)cc1 [Compound 22]
inhibitory activity against p300 HAT (in words) [3]: failed to improve the inhibitory activity

N#Cc1ccc(-c2ncc(OCC3CCNCC3)nc2-c2ccc(Br)cc2)cc1 [Compound 23]
inhibitory activity against p300 HAT (in words) [3]: failed to improve the inhibitory activity

NCc1ccc(-c2ncc(OCC3CCNCC3)nc2-c2ccc(CN)cc2)cc1 [Compound 27, ((5-(Piperidin-4-ylmethoxy)pyrazine-2,3-diyl)bis(4,1-phenylene))dimethanamine Hydrochloride]
activity enhancement against p300 HAT compared to compound 3 ([3]; relative to compound 3): ~ 2 fold
acetylation of H3K9 in cells (Kasumi-1 leukemia cells): dose-dependently inhibit
acetylation of H3K18 in cells (Kasumi-1 leukemia cells): not significantly affected
acetylation of H3K27 in cells (Kasumi-1 leukemia cells): dose-dependently inhibit

c1cc(-c2ccc(-c3ncc(OCC4CCNCC4)nc3-c3ccc(-c4ccoc4)cc3)cc2)co1 [Compound 29, 2,3-bis(4-(Furan-3-yl)phenyl)-5-(piperidin-4-ylmethoxy)pyrazine hydrochloride]
mode of inhibition against cofactor Ac-CoA ([3]; IC50 versus Ac-CoA 1 - 50 μM): likely non-competitive against the enzyme cofactor Ac-CoA
mode of inhibition against substrate histone ([3]; IC50 versus histone peptide 2 - 100 μM): competitive against the substrate histone
more activity against p300 HAT than initial lead compound 3 ([3]; relative to compound 3): > 4 ×
inhibition of PCAF activity at 100 μM (in words) (PCAF): did not significantly inhibit
inhibition of Myst3 activity at 100 μM (in words) (Myst3): did not significantly inhibit
inhibition of LSD1 activity at 100 μM (in words) (LSD1 [4]): did not significantly inhibit
effect on p300 HAT-histone H4 binding (in words) [2]: can dose-dependently disrupt the binding
acetylation of H3K9 in cells (Kasumi-1 leukemia cells): almost depleted
acetylation of H3K18 in cells (Kasumi-1 leukemia cells): significantly inhibited
acetylation of H3K27 in cells (Kasumi-1 leukemia cells): almost depleted

c1ccc(-c2ccc(-c3ncc(OCC4CCNCC4)nc3-c3ccc(-c4ccccn4)cc3)cc2)nc1 [Compound 30, 5-(Piperidin-4-ylmethoxy)-2,3-bis(4-(pyridin-2-yl)phenyl)pyrazine hydrochloride]
inhibition at 10 µM [3]: 37 to 39%

c1cc(-c2ccc(-c3ncc(OCC4CCNCC4)nc3-c3ccc(-c4ccncc4)cc3)cc2)ccn1 [Compound 31, 5-(Piperidin-4-ylmethoxy)-2,3-bis(4-(pyridin-4-yl)phenyl)pyrazine hydrochloride]
inhibition at 10 µM [3]: 37 to 39%

CNC(=O)Nc1ccc2c(c1)CC[C@@]21OC(=O)N(CC(=O)N(Cc2ccc(F)cc2)[C@@H](C)C(F)(F)F)C1=O [Compound A-485]
effect on p300 HAT-histone H4 binding (in words) [2]: not significantly inhibited; also recorded: did not affect the p300 HAT-histone H4 interaction
EC50 (MCF-7): > 30 µM
EC50 (PANC-1): > 30 µM
EC50 (MDA-PANC-28): > 30 µM
